Experimental data taken from ChEMBL document CHEMBL1140923, “Discovery of imidazo[1,2-b]thiazole derivatives as novel SIRT1 activators” (J Med Chem, 2009).
Calls of active or inactive are those of the source. The rule behind the calls is not given here.

Assays:
Mus musculus [1] = assay: Antidiabetic activity in C57BL/6 mouse assessed as overt sign of hypoglycemia at 100 mg/kg, po daily once after 10 weeks; format: functional, organism-based; set-up: dose 100 mg/kg
Summary of the method: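 Lean chow-fed mice were dosed 100 mg/kg po daily in 2% HPMC + 0.2% DOSS for 10 weeks and watched for overt hypoglycemia.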

Cytochrome P450 2D6 = Cytochrome P450 2D6 (Homo sapiens, UniProt P10635); assay: Inhibition of CYP2D6 at 25 uM; format: ADME
Chain of Cytochrome P450 2D6 (P10635 whole entry): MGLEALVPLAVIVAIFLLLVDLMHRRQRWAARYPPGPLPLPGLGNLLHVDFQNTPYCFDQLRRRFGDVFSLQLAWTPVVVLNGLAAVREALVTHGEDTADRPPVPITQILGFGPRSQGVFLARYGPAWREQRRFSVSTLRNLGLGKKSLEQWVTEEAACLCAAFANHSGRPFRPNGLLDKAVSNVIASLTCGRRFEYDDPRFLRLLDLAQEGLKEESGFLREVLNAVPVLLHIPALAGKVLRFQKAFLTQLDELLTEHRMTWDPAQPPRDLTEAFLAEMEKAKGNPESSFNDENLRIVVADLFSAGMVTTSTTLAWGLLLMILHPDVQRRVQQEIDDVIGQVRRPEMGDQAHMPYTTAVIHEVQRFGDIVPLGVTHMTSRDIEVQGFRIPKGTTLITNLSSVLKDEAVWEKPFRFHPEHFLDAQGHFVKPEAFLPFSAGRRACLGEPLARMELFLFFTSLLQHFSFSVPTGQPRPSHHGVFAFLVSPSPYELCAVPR
Summary of the method: (§1)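 Inhibition of CYP isozymes was tested up to a highest concentration of 25 µM.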

[2] = AUC in Sprague-Dawley rat at 100 mg/kg, po or 10 mg/kg, iv; format: ADME, organism-based; details: plasma
Summary of the method: (§2)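 Male Sprague-Dawley rats (250 g, 3 per dose group) received 100 mg/kg by oral gavage in 2% HPMC + 0.2% DOSS, or 10 mg/kg iv by tail vein in 10% ethanol/40% PEG/50% H2O. Blood was drawn at 0.033-24 h postdose for drug levels.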

Salmonella typhimurium [3] = assay: Mutagenic activity in Salmonella Typhimurium TA98 in presence of S9 activation; format: toxicity, organism-based; details: salmonella enterica subsp. enterica serovar typhimurium
Cytochrome P450 3A4 = Cytochrome P450 3A4 (Homo sapiens, UniProt P08684); assay: Inhibition of CYP3A4 at 25 uM; format: ADME; summary of the method: as §1
Chain of Cytochrome P450 3A4 (P08684 whole entry): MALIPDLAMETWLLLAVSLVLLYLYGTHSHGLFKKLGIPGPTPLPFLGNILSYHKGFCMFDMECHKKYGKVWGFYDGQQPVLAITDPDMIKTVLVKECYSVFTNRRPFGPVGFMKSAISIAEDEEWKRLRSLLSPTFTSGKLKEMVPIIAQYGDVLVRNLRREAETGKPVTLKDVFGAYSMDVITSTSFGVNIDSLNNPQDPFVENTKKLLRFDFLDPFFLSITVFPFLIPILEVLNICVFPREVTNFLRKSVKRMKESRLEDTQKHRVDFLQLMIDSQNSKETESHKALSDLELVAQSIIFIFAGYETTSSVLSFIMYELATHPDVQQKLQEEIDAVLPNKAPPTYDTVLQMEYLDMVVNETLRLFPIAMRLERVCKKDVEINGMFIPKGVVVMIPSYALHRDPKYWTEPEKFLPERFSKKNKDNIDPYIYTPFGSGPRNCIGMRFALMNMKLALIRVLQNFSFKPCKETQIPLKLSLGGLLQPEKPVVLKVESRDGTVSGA

Mus musculus [4] = assay: Toxicity in diet-induced obesity C57BL/6 mouse model assessed as red blood count at 100 mg/kg, po daily once for 10 weeks; format: organism-based; set-up: dose 100 mg/kg, route oral; details: in vivo, 1680 h
Summary of the method: (§3)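 Male C57BL/6 mice were fed a 60%-fat diet from 9 weeks of age until about 40 g, in groups of 6-10. They were dosed by oral gavage once daily in 2% HPMC + 0.2% DOSS, with 29 at 100 mg/kg and rosiglitazone at 5 mg/kg, alongside vehicle groups on lean and high-fat diet. Fed glucose was read at weeks 2, 4, 6, 8 and 10. Clinical chemistry and hematology were also measured. Analysis by ANOVA.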

Cytochrome P450 2C19 = Cytochrome P450 2C19 (Homo sapiens, UniProt P33261); assay: Inhibition of CYP2C19 at 25 uM; format: ADME; summary of the method: as §1
Chain of Cytochrome P450 2C19 (P33261 whole entry): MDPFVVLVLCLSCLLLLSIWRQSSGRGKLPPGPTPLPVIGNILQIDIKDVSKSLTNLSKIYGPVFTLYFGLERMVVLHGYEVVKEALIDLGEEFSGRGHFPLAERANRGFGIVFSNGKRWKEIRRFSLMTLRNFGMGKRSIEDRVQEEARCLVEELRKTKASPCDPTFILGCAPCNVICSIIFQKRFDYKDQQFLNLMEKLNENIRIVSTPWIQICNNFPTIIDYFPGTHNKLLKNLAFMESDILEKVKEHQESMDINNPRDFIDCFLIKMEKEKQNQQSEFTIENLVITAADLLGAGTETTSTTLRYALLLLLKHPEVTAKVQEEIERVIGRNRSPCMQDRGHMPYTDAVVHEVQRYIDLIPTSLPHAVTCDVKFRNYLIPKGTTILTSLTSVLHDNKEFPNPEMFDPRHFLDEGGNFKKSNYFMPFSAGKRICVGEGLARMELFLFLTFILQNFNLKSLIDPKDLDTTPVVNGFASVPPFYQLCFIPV

Salmonella typhimurium [5] = assay: Mutagenic activity in Salmonella Typhimurium TA100 in presence of S9 activation; format: toxicity, organism-based; details: salmonella enterica subsp. enterica serovar typhimurium
[6] = Inhibition of CYP1A at 25 uM; format: ADME; summary of the method: as §1
[7] = Inhibition of sodium channel site 2
Rattus norvegicus [8] = assay: Antidiabetic activity in genetic Zucker fa/fa rat model assessed as reduction of fed blood glucose level at 100 mg/kg, po daily once after 3 weeks relative to control; format: functional, organism-based; set-up: dose 100 mg/kg
Summary of the method: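 Male Zucker fa/fa rats, housed singly, were gavaged daily from 7 weeks of age with 100 mg/kg or vehicle (2% HPMC + 0.2% DOSS), 5 per group. Fed tail-vein glucose was taken on day 22. Also on day 22, after an overnight fast, sodium pyruvate 1 g/kg was given ip and glucose was read at 0-90 min.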

Cytochrome P450 2C9 = Cytochrome P450 2C9 (Homo sapiens, UniProt P11712); assay: Inhibition of CYP2C9 at 25 uM; format: ADME; summary of the method: as §1
Chain of Cytochrome P450 2C9 (P11712 whole entry): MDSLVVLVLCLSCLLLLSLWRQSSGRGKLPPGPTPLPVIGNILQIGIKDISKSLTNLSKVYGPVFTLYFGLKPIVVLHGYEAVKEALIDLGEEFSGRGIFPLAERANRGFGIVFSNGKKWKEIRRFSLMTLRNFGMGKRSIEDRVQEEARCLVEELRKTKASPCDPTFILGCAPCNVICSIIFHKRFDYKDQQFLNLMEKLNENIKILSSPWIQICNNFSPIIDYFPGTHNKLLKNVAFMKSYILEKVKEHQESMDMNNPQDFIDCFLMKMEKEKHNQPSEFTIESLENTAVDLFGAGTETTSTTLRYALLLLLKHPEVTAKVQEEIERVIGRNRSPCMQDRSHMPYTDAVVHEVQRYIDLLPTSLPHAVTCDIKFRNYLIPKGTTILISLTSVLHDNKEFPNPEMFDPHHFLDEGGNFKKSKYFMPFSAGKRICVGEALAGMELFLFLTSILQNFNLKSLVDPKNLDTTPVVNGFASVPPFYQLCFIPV

[9] = Oral bioavailability in Sprague-Dawley rat at 100 mg/kg; format: ADME, organism-based; details: in vivo; summary of the method: as §2
Mus musculus [10] = assay: Toxicity in diet-induced obesity C57BL/6 mouse model assessed as hemoglobin at 100 mg/kg, po daily once for 10 weeks; format: organism-based; set-up: dose 100 mg/kg, route oral; details: in vivo, 1680 h; summary of the method: as §3
[11] = Terminal half life in Sprague-Dawley rat at 100 mg/kg, po or 10 mg/kg, iv; format: ADME, organism-based; details: in vivo, read-out: beta t1/2 (converted); summary of the method: as §2
Salmonella typhimurium [12] = assay: Mutagenic activity in Salmonella Typhimurium TA98 in absence of S9 activation; format: toxicity, organism-based; details: salmonella enterica subsp. enterica serovar typhimurium
[13] = molecular target: Voltage-gated inwardly rectifying potassium channel KCNH2 (Homo sapiens, UniProt Q12809); assay: Inhibition of human ERG by patch clamp method
Chain of Voltage-gated inwardly rectifying potassium channel KCNH2 (Q12809 whole entry): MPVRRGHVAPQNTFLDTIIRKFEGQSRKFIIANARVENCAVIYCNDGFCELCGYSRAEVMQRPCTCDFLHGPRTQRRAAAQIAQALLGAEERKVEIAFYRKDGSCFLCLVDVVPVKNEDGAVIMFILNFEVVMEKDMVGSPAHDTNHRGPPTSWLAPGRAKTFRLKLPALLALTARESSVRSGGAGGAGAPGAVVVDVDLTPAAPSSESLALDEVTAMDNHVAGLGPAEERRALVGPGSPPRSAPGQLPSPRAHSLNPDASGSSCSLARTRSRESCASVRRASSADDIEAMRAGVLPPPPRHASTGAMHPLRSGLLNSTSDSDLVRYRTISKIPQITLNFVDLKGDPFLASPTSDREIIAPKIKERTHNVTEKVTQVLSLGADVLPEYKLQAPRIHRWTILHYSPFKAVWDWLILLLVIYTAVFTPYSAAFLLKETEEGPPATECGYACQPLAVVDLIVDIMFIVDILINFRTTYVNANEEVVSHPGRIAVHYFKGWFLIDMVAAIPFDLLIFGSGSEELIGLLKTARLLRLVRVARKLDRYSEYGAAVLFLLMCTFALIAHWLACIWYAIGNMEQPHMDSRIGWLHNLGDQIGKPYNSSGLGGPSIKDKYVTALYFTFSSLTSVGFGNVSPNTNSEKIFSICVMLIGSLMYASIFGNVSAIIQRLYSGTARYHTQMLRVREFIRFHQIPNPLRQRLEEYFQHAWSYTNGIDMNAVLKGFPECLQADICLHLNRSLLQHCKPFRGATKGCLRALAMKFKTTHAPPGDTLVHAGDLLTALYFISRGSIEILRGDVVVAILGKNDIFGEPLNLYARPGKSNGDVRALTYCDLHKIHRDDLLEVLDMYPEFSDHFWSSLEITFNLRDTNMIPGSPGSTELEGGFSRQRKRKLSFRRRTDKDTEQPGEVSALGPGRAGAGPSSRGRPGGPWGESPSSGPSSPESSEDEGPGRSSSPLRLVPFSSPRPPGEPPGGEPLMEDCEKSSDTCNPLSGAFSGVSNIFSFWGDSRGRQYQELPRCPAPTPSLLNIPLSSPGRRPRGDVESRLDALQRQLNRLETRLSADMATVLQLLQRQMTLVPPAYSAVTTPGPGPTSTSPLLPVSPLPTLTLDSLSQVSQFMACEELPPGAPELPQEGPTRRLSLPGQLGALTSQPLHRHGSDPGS
Summary of the method: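 hERG was measured by patch clamp.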

[14] = molecular target: T1, Muscarinic acetylcholine receptor M1 (Homo sapiens, UniProt P11229); assay: Inhibition of muscarinic M1 receptor
T1 sequence (P11229 whole entry): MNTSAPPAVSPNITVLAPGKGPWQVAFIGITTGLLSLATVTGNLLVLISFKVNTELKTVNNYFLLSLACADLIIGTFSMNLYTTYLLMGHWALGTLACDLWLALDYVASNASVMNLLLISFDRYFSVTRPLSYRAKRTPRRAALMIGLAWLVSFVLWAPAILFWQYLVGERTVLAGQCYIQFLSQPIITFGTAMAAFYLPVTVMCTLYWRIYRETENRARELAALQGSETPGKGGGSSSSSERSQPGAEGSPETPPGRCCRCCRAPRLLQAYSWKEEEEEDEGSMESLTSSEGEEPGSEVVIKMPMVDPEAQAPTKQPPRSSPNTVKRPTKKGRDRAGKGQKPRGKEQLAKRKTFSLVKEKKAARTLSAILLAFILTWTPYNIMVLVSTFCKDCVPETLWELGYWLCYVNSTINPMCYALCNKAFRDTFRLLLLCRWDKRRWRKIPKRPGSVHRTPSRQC

[15] = Cmax in C57BL/6 mouse at 100 mg/kg, po or 10 mg/kg, iv; format: ADME, organism-based; details: in vivo
Summary of the method: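 Male C57BL/6 mice (18-22 g; 3 per dose group per time point), given 100 mg/kg po as the hydrochloride salt in 2% HPMC + 0.2% DOSS, or 10 mg/kg iv by tail vein in 10% ethanol/40% polyethylene glycol/50% H2O. Plasma was taken at 5, 30, 120 and 360 min after dosing and drug levels were measured.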

[16] = molecular target: Sodium-dependent noradrenaline transporter (Homo sapiens, UniProt P23975); assay: Inhibition of norepinephrine transporter
Chain of Sodium-dependent noradrenaline transporter (P23975 whole entry, the tested form may be a part): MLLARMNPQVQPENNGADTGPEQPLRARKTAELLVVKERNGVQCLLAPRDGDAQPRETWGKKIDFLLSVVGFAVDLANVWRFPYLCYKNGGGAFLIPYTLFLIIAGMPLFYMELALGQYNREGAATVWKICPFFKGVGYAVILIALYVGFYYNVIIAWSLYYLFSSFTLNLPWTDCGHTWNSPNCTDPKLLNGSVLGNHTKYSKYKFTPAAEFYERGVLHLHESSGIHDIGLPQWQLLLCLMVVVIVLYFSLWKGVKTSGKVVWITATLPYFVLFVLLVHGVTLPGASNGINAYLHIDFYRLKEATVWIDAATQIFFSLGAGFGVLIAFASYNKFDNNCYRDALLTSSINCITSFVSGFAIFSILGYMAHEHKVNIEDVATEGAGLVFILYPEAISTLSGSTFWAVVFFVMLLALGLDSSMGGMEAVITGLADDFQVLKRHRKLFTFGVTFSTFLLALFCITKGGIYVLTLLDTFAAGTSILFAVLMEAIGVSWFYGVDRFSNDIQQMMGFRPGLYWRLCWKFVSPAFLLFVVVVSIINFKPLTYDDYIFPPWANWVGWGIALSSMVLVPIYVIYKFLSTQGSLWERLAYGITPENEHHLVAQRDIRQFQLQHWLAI

Rattus norvegicus [17] = assay: Antidiabetic activity in genetic Zucker fa/fa rat model assessed as increase in glucose infusion rate at 100 mg/kg, po daily once after 4 weeks by hyperinsulinemic-euglycemic clamp; format: functional
Summary of the method: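 Zucker fa/fa rats, cannulated 5 days beforehand and fasted 8 h, underwent the clamp after 4 weeks of dosing. [3-3H]glucose tracer was primed and infused, then insulin 25 (mU/kg)/min was started. Variable 50% dextrose held blood glucose at 100 mg/dL over 120 min, with tracer specific activity sampled at 110 and 120 min.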

Mus musculus [18] = assay: Antidiabetic activity in diet-induced obesity C57BL/6 mouse model assessed as reduction of fed blood glucose level at 100 mg/kg, po daily once for 1 week after 10 weeks; format: functional; set-up: scale not given: the % may be the effect or the level left; summary of the method: as §3
Mus musculus [19] = assay: Toxicity in diet-induced obesity C57BL/6 mouse model assessed as white blood count at 100 mg/kg, po daily once for 10 weeks; format: organism-based; set-up: dose 100 mg/kg, route oral; details: in vivo, 1680 h; summary of the method: as §3
[20] = Cmax in Sprague-Dawley rat at 100 mg/kg, po or 10 mg/kg, iv; format: ADME, organism-based; details: in vivo; summary of the method: as §2
Mus musculus [21] = assay: Antidiabetic activity in diet-induced obesity C57BL/6 mouse model assessed as reduction of fed blood glucose level at 100 mg/kg, po daily once relative to control

## O=C(Nc1ccccc1-c1cn2c(CN3CCNCC3)csc2n1)c1cnc2ccccc2n1
Mus musculus [1]
  Activity: inactive
Cytochrome P450 2D6
  Activity: Not Active
[2]
  AUC: 3700 ng·h/mL
Salmonella typhimurium [3]
  Activity: Non-toxic
Cytochrome P450 3A4
  Activity: Not Active
Mus musculus [4]
  Activity: Active
Cytochrome P450 2C19
  Activity: Not Active
Salmonella typhimurium [5]
  Activity: Non-toxic
[6]
  Activity: Not Active
[7]
  IC50: 3.37 µM
Rattus norvegicus [8]
  Activity: Active
Cytochrome P450 2C9
  Activity: Not Active
[9]
  bioavailability: 25%
Mus musculus [10]
  Activity: Active
[11]
  half-life: 8.4 h
Salmonella typhimurium [12]
  Activity: Non-toxic
[13]
  IC50: > 10 µM
[14]
  IC50: 8.02 µM
[15]
  Cmax: 1000 nM
[16]
  IC50: 2.47 µM
Rattus norvegicus [17]
  Activity: 35%
Mus musculus [18]
  Activity: 15%
Mus musculus [19]
  Activity: Active
[20]
  Cmax: 320 nM
Mus musculus [21]
  Activity: Active
